Results taken from ChEMBL document CHEMBL1139352, “Synthesis and evaluation of novel inhibitors of Pim-1 and Pim-2 protein kinases” (J Med Chem, 2009).

Columns and labels:
Mus musculus [1] = test: Toxicity in Swiss Webster mouse assessed as amylase level at 10 mg/kg, ip daily for 7 days measured after 7 days; assay type: organism-based; design: dose 10 mg/kg, route intraperitoneal; conditions: in vivo, 168 h
[2] = biological target: Ribosomal protein S6 kinase alpha-1 (Homo sapiens) (UniProt Q15418); test: Inhibition of RSK1 at 5 uM
[3] = biological target: Tyrosine-protein kinase Lck (Homo sapiens) (UniProt P06239); test: Inhibition of LCK at 5 uM
[4] = biological target: Glycogen synthase kinase-3 beta (Homo sapiens) (UniProt P49841); test: Inhibition of GSK3-beta at 5 uM
Mus musculus [5] = test: Toxicity in Swiss Webster mouse assessed as phosphate level at 3 mg/kg, ip daily for 7 days measured after 7 days; assay type: organism-based; design: dose 3 mg/kg, route intraperitoneal; conditions: in vivo, 168 h
Mus musculus [6] = test: Toxicity in Swiss Webster mouse assessed as blood urea nitrogen level at 3 mg/kg, ip daily for 7 days measured after 7 days; assay type: organism-based; design: dose 3 mg/kg, route intraperitoneal; conditions: in vivo, 168 h
Mus musculus [7] = test: Toxicity in Swiss Webster mouse assessed as lymphocyte count at 3 mg/kg, ip daily for 7 days measured after 7 days; assay type: organism-based; design: dose 3 mg/kg, route intraperitoneal; conditions: in vivo, 168 h
[8] = biological target: Mitogen-activated protein kinase 9 (Homo sapiens) (UniProt P45984); test: Inhibition of JNK2 at 5 uM
[9] = biological target: Serine/threonine-protein kinase PLK1 (Homo sapiens) (UniProt P53350); test: Inhibition of PLK1 at 5 uM
[10] = biological target: Serine/threonine-protein kinase Chk2 (Homo sapiens) (UniProt O96017); test: Inhibition of CHK2 at 5 uM
Mus musculus [11] = test: Toxicity in Swiss Webster mouse assessed as hemoglobin level at 50 mg/kg, ip daily for 7 days measured after 7 days; assay type: organism-based; design: dose 50 mg/kg, route intraperitoneal; conditions: in vivo, 168 h
Mus musculus [12] = test: Toxicity in Swiss Webster mouse assessed as white blood cell count at 3 mg/kg, ip daily for 7 days measured after 7 days; assay type: organism-based; design: dose 3 mg/kg, route intraperitoneal; conditions: in vivo, 168 h
In short: (§1)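 Six-week-old female Swiss Webster mice (about 25 g) received intraperitoneal injections daily for 7 days. Doses were 3, 10 or 50 mg/kg, with a vehicle group (30% PEG-400, 5% Tween-80, 65% DMSO). Values are reported as ranges per group.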

Mus musculus [13] = test: Toxicity in Swiss Webster mouse assessed as monocyte count at 3 mg/kg, ip daily for 7 days measured after 7 days; assay type: organism-based; design: dose 3 mg/kg, route intraperitoneal; conditions: in vivo, 168 h
[14] = biological target: Serine/threonine-protein kinase PAK 2 (Homo sapiens) (UniProt Q13177); test: Inhibition of PAK2 at 5 uM
Mus musculus [15] = test: Toxicity in Swiss Webster mouse assessed as alkaline phosphatase level at 50 mg/kg, ip daily for 7 days measured after 7 days; assay type: organism-based; design: dose 50 mg/kg, route intraperitoneal; conditions: in vivo, 168 h
Mus musculus [16] = test: Toxicity in Swiss Webster mouse assessed as Na+ level at 3 mg/kg, ip daily for 7 days measured after 7 days; assay type: organism-based; design: dose 3 mg/kg, route intraperitoneal; conditions: in vivo, 168 h
[17] = biological target: Receptor-type tyrosine-protein kinase FLT3 (Homo sapiens) (UniProt P36888); test: Inhibition of FLT3 at 5 uM
Mus musculus [18] = test: Toxicity in Swiss Webster mouse assessed as phosphate level at 50 mg/kg, ip daily for 7 days measured after 7 days; assay type: organism-based; design: dose 50 mg/kg, route intraperitoneal; conditions: in vivo, 168 h
[19] = biological target: Calcium/calmodulin-dependent protein kinase type IV (Homo sapiens) (UniProt Q16566); test: Inhibition of CAMK4 at 5 uM
Mus musculus [20] = test: Toxicity in Swiss-Webster mouse at 50 mg/kg, ip daily for 5 days; assay type: organism-based; design: dose 50 mg/kg, route intraperitoneal; conditions: in vivo, 120 h
[21] = biological target: Serine/threonine-protein kinase pim-2 (Homo sapiens, UniProt Q9P1W9); test: Inhibition of PIM2 at 5 uM
Mus musculus [22] = test: Toxicity in Swiss Webster mouse assessed as monocyte count at 50 mg/kg, ip daily for 7 days measured after 7 days; assay type: organism-based; design: dose 50 mg/kg, route intraperitoneal; conditions: in vivo, 168 h
Mus musculus [23] = test: Toxicity in Swiss Webster mouse assessed as blood urea nitrogen level at 50 mg/kg, ip daily for 7 days measured after 7 days; assay type: organism-based; design: dose 50 mg/kg, route intraperitoneal; conditions: in vivo, 168 h
[24] = Inhibition of PKGalpha at 5 uM
Mus musculus [25] = test: Toxicity against mouse JC cells xenografted BALB/c mouse assessed as loss of body weight at 50 mg/kg, ip for 5 days per week; assay type: organism-based; design: dose 50 mg/kg, route intraperitoneal; conditions: in vivo, 120 h
Mus musculus [26] = test: Toxicity in Swiss Webster mouse assessed as monocyte count at 10 mg/kg, ip daily for 7 days measured after 7 days; assay type: organism-based; design: dose 10 mg/kg, route intraperitoneal; conditions: in vivo, 168 h
[27] = biological target: Mitogen-activated protein kinase 1 (Homo sapiens) (UniProt P28482); test: Inhibition of Erk2 at 5 uM
[28] = biological target: Epidermal growth factor receptor (Homo sapiens) (UniProt P00533); test: Inhibition of EGFR at 5 uM
[29] = biological target: Serine/threonine-protein kinase 3 (Homo sapiens) (UniProt Q13188); test: Inhibition of MST2 at 5 uM
[30] = biological target: RAC-alpha serine/threonine-protein kinase (Homo sapiens) (UniProt P31749); test: Inhibition of AKT1 at 5 uM
Mus musculus [31] = test: Toxicity in Swiss Webster mouse assessed as lymphocyte count at 50 mg/kg, ip daily for 7 days measured after 7 days; assay type: organism-based; design: dose 50 mg/kg, route intraperitoneal; conditions: in vivo, 168 h
[32] = Inhibition of PKA at 5 uM
[33] = biological target: Tyrosine-protein kinase JAK2 (Homo sapiens) (UniProt O60674); test: Inhibition of JAK2 at 5 uM
[34] = biological target: Tyrosine-protein kinase ABL1 (Homo sapiens) (UniProt P00519); test: Inhibition of ABL at 5 uM
Mus musculus [35] = test: Toxicity in Swiss Webster mouse assessed as alanine aminotransferase level at 50 mg/kg, ip daily for 7 days measured after 7 days; assay type: organism-based; design: dose 50 mg/kg, route intraperitoneal; conditions: in vivo, 168 h
[36] = biological target: Mitogen-activated protein kinase kinase kinase kinase 4 (Homo sapiens) (UniProt O95819); test: Inhibition of HGK at 5 uM
Mus musculus [37] = test: Toxicity in Swiss Webster mouse assessed as albumin level at 50 mg/kg, ip daily for 7 days measured after 7 days; assay type: organism-based; design: dose 50 mg/kg, route intraperitoneal; conditions: in vivo, 168 h
Mus musculus [38] = test: Toxicity in Swiss Webster mouse assessed as creatinine level at 3 mg/kg, ip daily for 7 days measured after 7 days; assay type: organism-based; design: dose 3 mg/kg, route intraperitoneal; conditions: in vivo, 168 h
Mus musculus [39] = test: Toxicity in Swiss Webster mouse assessed as lymphocyte count at 10 mg/kg, ip daily for 7 days measured after 7 days; assay type: organism-based; design: dose 10 mg/kg, route intraperitoneal; conditions: in vivo, 168 h
[40] = biological target: Platelet-derived growth factor receptor alpha (Homo sapiens) (UniProt P16234); test: Inhibition of PDGFRalpha at 5 uM
[41] = biological target: RAF proto-oncogene serine/threonine-protein kinase (Homo sapiens) (UniProt P04049); test: Inhibition of c-Raf at 5 uM
Mus musculus [42] = test: Toxicity in Swiss Webster mouse assessed as white blood cell count at 10 mg/kg, ip daily for 7 days measured after 7 days; assay type: organism-based; design: dose 10 mg/kg, route intraperitoneal; conditions: in vivo, 168 h; in short: as §1
[43] = biological target: MAP kinase-activated protein kinase 5 (Homo sapiens) (UniProt Q8IW41); test: Inhibition of PRAK at 5 uM
[44] = biological target: RAC-beta serine/threonine-protein kinase (Homo sapiens) (UniProt P31751); test: Inhibition of AKT2 at 5 uM
[45] = biological target: Ribosomal protein S6 kinase beta-1 (Homo sapiens) (UniProt P23443); test: Inhibition of p70S6K at 5 uM
Mus musculus [46] = test: Toxicity in Swiss-Webster mouse at 100 mg/kg, ip daily for 5 days; assay type: organism-based; design: dose 100 mg/kg, route intraperitoneal; conditions: in vivo, 120 h
[47] = biological target: Protein kinase C beta type (Homo sapiens) (UniProt P05771); test: Inhibition of PKCbeta2 at 5 uM
[48] = biological target: Inhibitor of nuclear factor kappa-B kinase subunit beta (Homo sapiens) (UniProt O14920); test: Inhibition of IKK-beta at 5 uM

Sequence of Glycogen synthase kinase-3 beta (Homo sapiens) (P49841 whole entry, looked up): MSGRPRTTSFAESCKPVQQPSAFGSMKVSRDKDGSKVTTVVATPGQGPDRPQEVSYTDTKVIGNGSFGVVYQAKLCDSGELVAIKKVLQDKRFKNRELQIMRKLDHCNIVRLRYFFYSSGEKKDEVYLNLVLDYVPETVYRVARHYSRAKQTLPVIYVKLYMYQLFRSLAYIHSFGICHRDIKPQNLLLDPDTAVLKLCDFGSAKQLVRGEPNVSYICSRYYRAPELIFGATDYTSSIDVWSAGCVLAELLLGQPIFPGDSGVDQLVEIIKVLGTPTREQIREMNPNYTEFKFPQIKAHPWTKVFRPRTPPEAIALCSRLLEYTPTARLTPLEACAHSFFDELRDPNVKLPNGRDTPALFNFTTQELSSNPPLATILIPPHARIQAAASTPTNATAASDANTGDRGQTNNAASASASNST
Sequence of Mitogen-activated protein kinase 1 (Homo sapiens) (P28482 whole entry): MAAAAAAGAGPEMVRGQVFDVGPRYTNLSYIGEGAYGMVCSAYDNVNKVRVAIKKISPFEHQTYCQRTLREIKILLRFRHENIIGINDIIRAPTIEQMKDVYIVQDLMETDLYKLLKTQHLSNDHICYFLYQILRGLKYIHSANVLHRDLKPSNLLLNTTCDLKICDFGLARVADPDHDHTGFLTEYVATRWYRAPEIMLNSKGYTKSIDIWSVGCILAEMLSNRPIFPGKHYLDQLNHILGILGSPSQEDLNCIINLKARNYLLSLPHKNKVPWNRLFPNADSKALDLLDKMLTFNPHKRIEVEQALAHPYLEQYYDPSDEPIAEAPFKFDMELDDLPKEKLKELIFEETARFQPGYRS
Sequence of MAP kinase-activated protein kinase 5 (Homo sapiens) (Q8IW41 whole entry): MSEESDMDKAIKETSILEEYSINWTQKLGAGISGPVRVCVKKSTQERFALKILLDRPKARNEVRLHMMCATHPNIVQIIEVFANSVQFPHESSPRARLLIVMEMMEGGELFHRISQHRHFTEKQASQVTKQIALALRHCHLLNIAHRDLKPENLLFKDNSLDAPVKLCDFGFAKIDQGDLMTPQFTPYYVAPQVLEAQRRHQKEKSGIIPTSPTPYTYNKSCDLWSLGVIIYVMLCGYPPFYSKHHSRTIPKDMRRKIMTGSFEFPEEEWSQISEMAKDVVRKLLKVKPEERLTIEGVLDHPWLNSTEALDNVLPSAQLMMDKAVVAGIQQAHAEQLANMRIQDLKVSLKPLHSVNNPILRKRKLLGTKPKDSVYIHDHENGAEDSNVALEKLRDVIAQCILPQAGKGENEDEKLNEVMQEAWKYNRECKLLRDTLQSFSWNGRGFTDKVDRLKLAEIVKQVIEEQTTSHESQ
Sequence of Platelet-derived growth factor receptor alpha (Homo sapiens) (P16234 whole entry): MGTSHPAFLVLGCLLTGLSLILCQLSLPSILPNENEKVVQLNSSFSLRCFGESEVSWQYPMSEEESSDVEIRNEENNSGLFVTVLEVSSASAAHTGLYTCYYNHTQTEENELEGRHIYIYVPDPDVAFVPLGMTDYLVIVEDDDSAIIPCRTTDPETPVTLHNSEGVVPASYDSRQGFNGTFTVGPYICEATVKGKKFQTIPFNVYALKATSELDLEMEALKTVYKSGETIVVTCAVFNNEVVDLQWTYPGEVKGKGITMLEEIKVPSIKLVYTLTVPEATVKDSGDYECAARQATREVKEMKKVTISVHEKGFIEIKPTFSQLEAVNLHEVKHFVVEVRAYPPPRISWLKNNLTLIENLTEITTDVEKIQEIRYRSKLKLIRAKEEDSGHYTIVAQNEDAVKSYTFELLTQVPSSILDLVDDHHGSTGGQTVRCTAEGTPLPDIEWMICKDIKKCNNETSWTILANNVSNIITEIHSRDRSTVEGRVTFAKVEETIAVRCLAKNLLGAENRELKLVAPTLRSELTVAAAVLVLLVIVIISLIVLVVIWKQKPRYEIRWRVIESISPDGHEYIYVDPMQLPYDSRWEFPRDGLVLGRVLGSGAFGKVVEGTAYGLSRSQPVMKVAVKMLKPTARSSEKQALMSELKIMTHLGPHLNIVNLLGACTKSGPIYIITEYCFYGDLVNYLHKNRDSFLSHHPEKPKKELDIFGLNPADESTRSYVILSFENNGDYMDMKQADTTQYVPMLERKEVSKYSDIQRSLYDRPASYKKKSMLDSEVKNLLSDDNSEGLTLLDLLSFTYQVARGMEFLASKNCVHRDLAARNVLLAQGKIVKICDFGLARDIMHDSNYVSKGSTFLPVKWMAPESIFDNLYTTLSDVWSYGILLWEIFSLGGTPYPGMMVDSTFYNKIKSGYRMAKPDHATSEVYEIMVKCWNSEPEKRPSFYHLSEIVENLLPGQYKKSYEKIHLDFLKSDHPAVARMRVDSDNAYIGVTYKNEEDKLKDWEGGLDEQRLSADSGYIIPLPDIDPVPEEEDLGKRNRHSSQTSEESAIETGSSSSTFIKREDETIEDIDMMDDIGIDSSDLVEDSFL
Sequence of Serine/threonine-protein kinase Chk2 (Homo sapiens) (O96017 whole entry): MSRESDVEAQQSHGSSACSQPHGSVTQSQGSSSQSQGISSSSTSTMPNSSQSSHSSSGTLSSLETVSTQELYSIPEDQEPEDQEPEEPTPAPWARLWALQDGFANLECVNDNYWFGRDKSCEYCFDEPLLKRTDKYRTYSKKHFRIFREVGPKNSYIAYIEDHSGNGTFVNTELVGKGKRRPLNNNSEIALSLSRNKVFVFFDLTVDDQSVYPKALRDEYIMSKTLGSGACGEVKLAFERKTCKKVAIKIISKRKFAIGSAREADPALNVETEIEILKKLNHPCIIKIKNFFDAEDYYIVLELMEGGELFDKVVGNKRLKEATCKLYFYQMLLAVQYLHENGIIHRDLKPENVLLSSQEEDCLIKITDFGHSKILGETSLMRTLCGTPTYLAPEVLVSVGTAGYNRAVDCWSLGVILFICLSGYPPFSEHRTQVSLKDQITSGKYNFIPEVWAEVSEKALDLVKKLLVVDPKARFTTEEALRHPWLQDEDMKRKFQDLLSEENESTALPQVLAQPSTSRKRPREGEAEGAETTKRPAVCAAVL
Sequence of RAC-alpha serine/threonine-protein kinase (Homo sapiens) (P31749 whole entry): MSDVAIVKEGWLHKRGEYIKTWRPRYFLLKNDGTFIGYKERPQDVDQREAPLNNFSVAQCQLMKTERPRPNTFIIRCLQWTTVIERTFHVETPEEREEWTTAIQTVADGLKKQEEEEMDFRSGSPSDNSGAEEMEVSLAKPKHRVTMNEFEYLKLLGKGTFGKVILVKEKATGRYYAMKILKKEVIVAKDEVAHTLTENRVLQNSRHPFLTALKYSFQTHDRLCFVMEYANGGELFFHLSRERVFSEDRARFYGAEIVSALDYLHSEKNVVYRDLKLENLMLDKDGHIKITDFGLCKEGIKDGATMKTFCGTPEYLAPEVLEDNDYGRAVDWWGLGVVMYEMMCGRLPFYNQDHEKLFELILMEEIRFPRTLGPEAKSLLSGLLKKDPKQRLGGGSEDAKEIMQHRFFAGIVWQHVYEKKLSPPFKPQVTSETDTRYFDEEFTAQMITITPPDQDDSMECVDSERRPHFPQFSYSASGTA
Sequence of Serine/threonine-protein kinase PLK1 (Homo sapiens) (P53350 whole entry): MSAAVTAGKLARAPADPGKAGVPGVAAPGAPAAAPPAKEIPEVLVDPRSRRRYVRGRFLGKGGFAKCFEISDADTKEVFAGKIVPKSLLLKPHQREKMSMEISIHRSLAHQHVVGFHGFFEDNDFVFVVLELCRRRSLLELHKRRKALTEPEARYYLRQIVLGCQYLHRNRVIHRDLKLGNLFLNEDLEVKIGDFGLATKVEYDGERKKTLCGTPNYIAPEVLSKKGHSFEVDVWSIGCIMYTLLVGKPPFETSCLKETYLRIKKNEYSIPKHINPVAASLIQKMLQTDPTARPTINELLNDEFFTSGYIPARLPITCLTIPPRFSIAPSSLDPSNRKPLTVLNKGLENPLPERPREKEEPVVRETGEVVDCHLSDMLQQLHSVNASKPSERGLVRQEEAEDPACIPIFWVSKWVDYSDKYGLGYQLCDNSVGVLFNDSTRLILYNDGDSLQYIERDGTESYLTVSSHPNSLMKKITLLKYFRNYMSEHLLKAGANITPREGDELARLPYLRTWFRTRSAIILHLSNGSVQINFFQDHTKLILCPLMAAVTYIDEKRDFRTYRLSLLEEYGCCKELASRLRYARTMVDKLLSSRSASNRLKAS
Sequence of RAC-beta serine/threonine-protein kinase (Homo sapiens) (P31751 whole entry): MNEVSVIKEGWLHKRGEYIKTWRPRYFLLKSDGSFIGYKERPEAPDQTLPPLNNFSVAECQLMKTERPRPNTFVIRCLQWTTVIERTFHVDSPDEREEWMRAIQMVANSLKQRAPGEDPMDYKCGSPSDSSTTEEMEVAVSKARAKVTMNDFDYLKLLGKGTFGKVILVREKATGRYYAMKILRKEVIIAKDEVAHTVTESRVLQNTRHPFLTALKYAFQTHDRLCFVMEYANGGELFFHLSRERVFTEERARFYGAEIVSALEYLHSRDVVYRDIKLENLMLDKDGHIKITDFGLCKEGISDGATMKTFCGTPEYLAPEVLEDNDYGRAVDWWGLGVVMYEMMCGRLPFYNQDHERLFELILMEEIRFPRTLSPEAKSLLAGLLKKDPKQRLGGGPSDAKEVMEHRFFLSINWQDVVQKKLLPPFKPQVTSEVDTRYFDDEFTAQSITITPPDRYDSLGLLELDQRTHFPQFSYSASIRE
Sequence of Serine/threonine-protein kinase PAK 2 (Homo sapiens) (Q13177 whole entry): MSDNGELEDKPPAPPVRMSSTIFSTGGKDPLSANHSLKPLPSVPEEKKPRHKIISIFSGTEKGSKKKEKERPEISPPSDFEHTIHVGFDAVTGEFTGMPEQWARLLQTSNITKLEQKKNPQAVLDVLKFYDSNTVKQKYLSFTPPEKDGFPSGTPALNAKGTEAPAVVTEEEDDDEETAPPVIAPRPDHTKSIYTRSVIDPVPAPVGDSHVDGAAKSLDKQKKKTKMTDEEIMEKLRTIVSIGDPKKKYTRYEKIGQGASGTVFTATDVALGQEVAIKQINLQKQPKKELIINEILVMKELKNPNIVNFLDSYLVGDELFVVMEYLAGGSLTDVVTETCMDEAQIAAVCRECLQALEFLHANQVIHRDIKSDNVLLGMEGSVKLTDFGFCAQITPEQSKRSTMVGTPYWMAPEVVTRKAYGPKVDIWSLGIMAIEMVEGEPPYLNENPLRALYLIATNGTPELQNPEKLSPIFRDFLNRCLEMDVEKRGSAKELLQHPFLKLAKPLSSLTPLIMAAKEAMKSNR

CCCOc1ccc(/C=C2\SC(=O)NC2=O)cc1
Activity (Mus musculus [1]): 816 U/L
inhibition [2]: 5%
inhibition [3]: 3%
inhibition [4]: 3%
Activity (Mus musculus [5]): 5.1 mg/dL
Activity (Mus musculus [6]): 17 mg/dL
Activity (Mus musculus [7]): 3.61 ×10⁹ /L
inhibition [8]: 14%
inhibition [9]: 9%
inhibition [10]: 4%
Activity (Mus musculus [11]): 12.2 g/dL
Activity (Mus musculus [12]): 3.73 ×10⁹ /L
Activity (Mus musculus [13]): 0.11 ×10⁹ /L
inhibition [14]: -1%
Activity (Mus musculus [15]): 80 U/L
Activity (Mus musculus [16]): 150 mmol/L
inhibition [17]: 1%
Activity (Mus musculus [18]): 5.5 mg/dL
inhibition [19]: -8%
Activity (Mus musculus [20]): Non-toxic
inhibition [21]: 62%
Activity (Mus musculus [22]): 0.04 ×10⁹ /L
Activity (Mus musculus [23]): 14 mg/dL
inhibition [24]: 0%
Activity (Mus musculus [25]): Non-toxic
Activity (Mus musculus [26]): 0.08 ×10⁹ /L
inhibition [27]: -1%
inhibition [28]: -3%
inhibition [29]: 1%
inhibition [30]: 6%
Activity (Mus musculus [31]): 3.5 ×10⁹ /L
inhibition [32]: 3%
inhibition [33]: 18%
inhibition [34]: 6%
Activity (Mus musculus [35]): 37 U/L
inhibition [36]: 9%
Activity (Mus musculus [37]): 2.6 g/dL
Activity (Mus musculus [38]): 0.2 mg/dL
Activity (Mus musculus [39]): 3.94 ×10⁹ /L
inhibition [40]: 6%
inhibition [41]: -1%
Activity (Mus musculus [42]): 4.95 ×10⁹ /L
inhibition [43]: 4%
inhibition [44]: -1%
inhibition [45]: 8%
Activity (Mus musculus [46]): Toxic
inhibition [47]: -1%
inhibition [48]: 10%
